The entries come from a sample that favours hits as a whole.
697 NFkB inh – lowers PMA/ionomycin-induced NF-kB signal in 697 B cells | inhibition, % at 4 µM | 697 B-cell NF-kB luciferase reporter, 16 h | AID 435022 | 330,000 compounds, 0.33% hits; in the data active means inhibition above about 35%
CHOP UPR activ – apoptotic UPR (CHOP) activation; AID 449763; 330,000 compounds, 0.34% hits; CHO-CHOP luciferase reporter, luminescence; percent of tunicamycin response over DMSO baseline; activation, % at 10 µM;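 active means at 10 µM dose, activation of 40% or more, normalized to positive control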;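 further: 100% = tunicamycin at 10 µg/mL and 0% = DMSO alone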
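System: CHO-CHOP luciferase reporter cell line | Buffer or medium: F12 medium containing 10% fetal bovine serum | Doses: One dose, 10 µM in 0.5% DMSO | Times: 6 h compound exposure at 37 °C after overnight seeding | Signal: Luciferase luminescence | Read-out: % activation vs tunicamycin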
Jurkat NFkB inh – inhibitors of the PMA/ionomycin-induced NF-kB reporter in Jurkat cells; PMA/ionomycin-induced NF-kB luciferase reporter, luminescence; inhibition, % at 4 µM; 330,000 compounds, 0.53% hits; in the data active means inhibition above about 50%
UPR XBP1 act – activators of adaptive arm of unfolded protein response (XBP1); CHO-XBP1 luciferase reporter, IRE1-XBP1 UPR activation, luminescence; percent of tunicamycin response, DMSO as zero; activation, % at 20 µM; 330,000 compounds, 0.33% hits;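 active means versus positive control, 20 µM dose yields 30% or more activation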;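 further: 100% = tunicamycin at 10 µg/mL and 0% = DMSO only wells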
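assay system = CHO-XBP1 luciferase reporter cells | amount = 1000 cells/well | buffer or medium = F12 plus 10% FBS | compound dosing = single point, 20 µM final compound, 1% DMSO | incubation = 16-18 h cell attachment at 37 °C, then 6 h compound exposure | detection = Steady-Glo luminescence read | controls = tunicamycin 10 µg/mL and vehicle-only wells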
CHOP inhibitor – inhibitors of CHOP induction in ER stress response. CHO-K1 CHOP-promoter luciferase, tunicamycin-induced, 15-18 h. inhibition, % at 10 µM. 220,000 compounds, 3.8% hits. AID 2732;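 active means compounds that reduced the stress-induced luciferase reporter signal by more than about 70% of percent inhibition, limit read from the data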;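 further: 0% = tunicamycin plus vehicle and 100% = wells without tunicamycin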
Active calls of the source: *; . = no result given; ! = not active in a repeat.

SMILES | 697 NFkB inh | CHOP UPR activ | Jurkat NFkB inh | UPR XBP1 act | CHOP inhibitor
COC(=O)c1c(NC(=O)CN2CCCc3ccccc32)sc(C)c1C | -16 | -3 | -14 | -2 | 70*
Cc1nc(NCc2ccccc2)[nH]c(=O)c1CCC(C)C | 6 | 1 | 0 | 0 | 76*
CCCc1ccc(C(=O)Cn2nc(C(=O)O)c3ccccc3c2=O)cc1 | -27 | 1 | -2 | -2 | 86*
O=C(NCCS(=O)(=O)NCC1CCCO1)c1ccccc1 (configuration not stated) | 7 | 0 | 2 | 0 | .
COc1cc2nc(SCc3ccc(F)cc3)n(Cc3cccs3)c(=N)c2cc1OC | -3 | 0 | 5 | -2 | 0
O=C(Nc1ccc2c(c1)OCCO2)c1ccc(Cl)c([N+](=O)[O-])c1 | -72 | 8 | -19 | 0 | -5
CCc1c(C#N)c(SCCC(=O)Nc2ccc(C)cc2)nc2c1C(=O)CC(C)(C)C2 | 3 | -4 | -10 | -6 | 85*
O=C(CN1CCN(C(=O)c2ccco2)CC1)Nc1ccc(F)cc1F | -57 | 5 | -24 | -1 | .
COc1ccc2c(c1)c(=O)c(C(=O)O)c(-c1ccc3c(c1)OCO3)n2C | 22 | 3 | 0 | -1 | 9
CC1(C)CC(=O)c2cnc(N3CCN(c4ccccc4)CC3)nc2C1 | -14 | 5 | 6 | -1 | 87*
COc1ccc(/C=N/Nc2nc(Nc3ccccc3)nc(N3CCCC3)n2)cc1[N+](=O)[O-] | 17 | 39 | -4 | 13 | 84*
Cc1nnc(SCC(=O)Nc2nccs2)n1N | 11 | 1 | 6 | 2 | .
CCCCCC1CCC(c2n[nH]c(=S)n2C)CC1 (configuration not stated) | -7 | -1 | 2 | 1 | 95*
O=C(Nc1ccc(S(=O)(=O)NC2CCCCC2)cc1)c1ccc(Br)o1 | -18 | 0 | 17 | -4 | 83*
O=C(Cn1c(C2CC2)nc2ccccc2c1=O)Nc1ccc(Br)cc1 | 1 | -1 | -5 | -3 | 84*
Cc1nc2scc(C)n2c(=O)c1S(=O)(=O)N1CCN(c2ccc([N+](=O)[O-])cc2)CC1 | -7 | 0 | 9 | 0 | .
C=C1CCN([C@@H](Cc2ccccc2)C(=O)NCc2ccc(Cl)cc2)S(=O)(=O)c2ccccc21 | 8 | 0 | 4 | -1 | .
O=[N+]([O-])c1ccccc1CNC(Cc1ccccc1)c1ccccc1 (configuration not stated) | -1 | 2 | 4 | -4 | 80*
N/C(=N\OC(=O)c1cc(-c2ccccc2)nc2ccccc12)c1ccccn1 | 5 | 2 | 13 | 8 | 74*
Cc1cccc(NC(=O)Cn2c(O)c(N=NC(=O)c3ccncc3)c3ccccc32)c1 | -15 | 1 | -19 | -3 | 84*
CCOc1cc(-c2c(C#N)c(N)nc3c2CCc2ccccc2-3)ccc1O | 30 | 3 | 30 | 2 | 78*
O/N=C/c1ccccc1OCc1ccc(Cl)cc1 | -51 | 6 | -49 | 2 | 76*
CN(CC(=O)Nc1ccc2c(c1)OCO2)S(=O)(=O)c1cccs1 | -9 | 1 | -31 | -1 | .
COc1ccc2[nH]c(C)c(C(=O)CN(C)CC3OCCO3)c2c1 | 16 | 2 | 5 | -2 | 21
COc1cc(/C=C/C(=O)O)cc(S(=O)(=O)Nc2ccc3nc(SC)sc3c2)c1OC | 13 | -1 | 20 | 0 | 9
SMILES | 697 NFkB inh | CHOP UPR activ | Jurkat NFkB inh | UPR XBP1 act | CHOP inhibitor
Oc1ccc(N=Nc2nc(-c3ccccc3)c(-c3ccccc3)[nH]2)cc1 | -6 | 10 | 16 | 0 | 92*
COCCNC(=O)c1c(N)n(CCC2=CCCCC2)c2nc3ccccc3nc12 | -2 | 0 | -6 | -1 | 78*
CN(Cc1nc(-c2cnccn2)no1)Cc1n[nH]c2c1CCCC2 | . | . | . | . | 1
CC(=O)Nc1ccc(-c2cc(C(=O)O)c3ccc(C)cc3n2)cc1 | -23 | 1 | -5 | -3 | -2
COC(=O)c1ccc2c(=O)n(CCCCCC(=O)O)c(=S)[nH]c2c1 | 25 | -3 | 4 | -5 | 73*
CSc1nsc(SCC(=O)Nc2ccc(NC(C)=O)cc2)n1 | 4 | 3 | -22 | -5 | .
COc1ccc(C(=O)Nc2ccccc2N2CCN(C(=O)c3ccccc3)CC2)cc1Br | 17 | 3 | -7 | 1 | .
COc1ccc(-c2sc3ccccc3c2-c2ccc(OCCN3CCCCC3)cc2)cc1 | -1 | 3 | 6 | 10 | .
O=C(Nc1ccc(NC(=O)c2cccs2)cc1)c1ccc(Br)o1 | -6 | 1 | -14 | 3 | 90*
S=C(NNc1ccc2ccccc2c1)NC1CCCCC1 | -64 | 5 | -25 | -1 | 81*
Cc1ccc(Cl)cc1NC(=O)COC(=O)C12CC3CC(CC(C3)C1)C2 | 5 | 3 | 4 | 1 | 79*!
Cc1ccc(S(=O)(=O)N2[C@@H](c3ccc(Br)cc3)C(C(=O)O)=C[C@H]2C(C)(C)C)cc1 | 6 | 0 | 5 | -2 | .
CCn1c(C)cc(/C=C2/NC(=O)N(Cc3ccccc3F)C2=O)c1C | 27 | 0 | 5 | 2 | 21
Cc1ccsc1CNc1ncnc2ccc(-c3c(C)noc3C)cc12 | 24 | -2 | -7 | -3 | .
O=S(=O)(Nc1cccc(-n2cnnn2)c1)c1cc(Br)ccc1Br | 2 | 1 | 2 | -3 | .
Nc1ccccc1C#Cc1ccc([N+](=O)[O-])cc1 | -186 | 8 | 37 | 5 | .
COc1ccc(Br)cc1CNC(=O)Cn1nc(C)n2cccc2c1=O | 3 | -1 | -2 | -3 | .
CCOc1ccc(-c2nc3scc(-c4cccs4)c3c(=O)[nH]2)cc1 | -15 | -1 | -34 | 8 | 73*
CC(C)NS(=O)(=O)c1ccc(OCC(=O)Nc2ccc3c(c2)OCO3)c(Cl)c1 | 6 | -1 | -5 | 0 | 70*
Cc1cnc(NC(=O)CSc2ccc(Cl)cc2)s1 | 9 | 2 | -7 | 1 | 45
C#CCn1cc(/C=N/NC(=O)COc2cccc3cccnc23)c2ccccc21 | 16 | -2 | 7 | 1 | 103*
O=C1CN(c2nc(-c3ccccc3)c3cc(Cl)ccc3n2)c2ccccc2N1 | 1 | 36 | 6 | 22 | 74*
O=C(COC(=O)c1cc(-c2ccc(Cl)s2)nc2ccccc12)NCc1ccco1 | -38 | 1 | -10 | -4 | 81*
O=S(=O)(Nc1ccc(N=Nc2ccccc2)cc1)c1ccccc1 | 3 | 1 | 5 | -1 | 95*

Compound activity (PubChem BioAssay)
